An excerpt weighted towards active compounds, which were near 1.8% of everything screened.
697 NFkB inh – lowers PMA/ionomycin-induced NF-kB signal in 697 B cells; 697 B-cell NF-kB luciferase reporter, 16 h; inhibition, % at 4 µM; actives 0.33% (n = 330,000); in the data active = inhibition above about 35%
Gli-Sufu block – blocks Gli-Sufu signaling in a luciferase reporter; actives 0.74% (n = 340,000); inhibition, % at 5 µM; Sufu-KO-LIGHT fibroblasts, Gli luciferase reporter luminescence;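 active = inhibition above about 55%, limit read from the data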;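 also: 0% = DMSO-treated cells and 100% = wells with medium but no cells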
NR2E3 ag-1 – NR2E3 (human) agonism | Q9Y5X4 | GST-NR2E3/biotin-RetCOR TR-FRET, 1536-well | inhibition of corepressor binding, % at 4.78 µM | actives 0.12% (n = 320,000) | AID 2300;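 active = percent inhibition above the cutoff of mean plus 3 SD of all tested compounds, set per screening campaign, cut at about 20% in these data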;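 also: 0% = DMSO wells and 100% = biotin wells as full block of FRET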
Target sequence (Q9Y5X4 whole entry, looked up): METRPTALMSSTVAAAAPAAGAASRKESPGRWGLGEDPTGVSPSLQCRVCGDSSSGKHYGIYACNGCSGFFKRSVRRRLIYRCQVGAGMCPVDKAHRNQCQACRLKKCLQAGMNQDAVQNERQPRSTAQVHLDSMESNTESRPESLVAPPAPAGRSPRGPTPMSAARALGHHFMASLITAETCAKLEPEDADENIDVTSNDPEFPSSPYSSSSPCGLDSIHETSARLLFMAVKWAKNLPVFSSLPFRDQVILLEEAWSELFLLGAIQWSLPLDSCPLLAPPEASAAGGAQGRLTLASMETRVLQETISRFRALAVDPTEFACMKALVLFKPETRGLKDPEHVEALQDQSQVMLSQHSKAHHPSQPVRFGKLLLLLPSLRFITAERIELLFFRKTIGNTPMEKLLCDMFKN
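Test system – NR2E3–RetCOR corepressor complex · Quantity – NR2E3 fusion 1.35 nM · Buffer or medium – Tris pH 7.5 · Incubation – Compound–protein incubation for 5 h at 4 °C · Technique – TR-FRET, Eu(K)-anti-GST donor, streptavidin-D2 acceptor, ex 340, em 617/671 nm · Evaluation – percent inhibition of 671/617 nm emission ratio versus biotin and DMSO controls · Plate – 1536-well format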
GalR3 antag – antagonists of human GalR3; O60755; HEK293 GalR3-CNG cAMP membrane potential fluorescence; galR3 body fused to GalR1 C-terminus; inhibition, % at 3 µM; actives 0.44% (n = 360,000);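 active = inhibition above the screen-wide average plus 3 SD, cut at about 13% in these data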;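 also: forskolin and galanin both at EC90 stimulate the cells; cAMP rise reported by CNG channel membrane potential dye signal; 0% = forskolin plus galanin with DMSO and 100% = forskolin alone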
Target sequence (O60755 1-299 limits assumed): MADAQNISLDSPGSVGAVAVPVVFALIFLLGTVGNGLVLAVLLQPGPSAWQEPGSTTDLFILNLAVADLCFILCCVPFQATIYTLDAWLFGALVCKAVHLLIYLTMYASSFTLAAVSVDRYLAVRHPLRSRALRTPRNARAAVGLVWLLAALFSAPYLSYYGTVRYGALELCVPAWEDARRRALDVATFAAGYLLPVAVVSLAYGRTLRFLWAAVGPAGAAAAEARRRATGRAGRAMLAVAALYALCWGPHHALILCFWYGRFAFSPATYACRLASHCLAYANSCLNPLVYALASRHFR
NR2E3 ag-2 – agonists of human NR2E3 nuclear receptor. CHO-S Gal4-NCOR/VP16-NR2E3 two-hybrid, luciferase. inhibition of corepressor binding, % at 3.98 µM. actives 0.35% (n = 360,000). AID 602229;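 active = inhibition above the mean of all tested compounds plus 3 SD, cut at about 70% in these data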;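 also: 0% = DMSO with NR2E3 transfected cells and 100% = cells lacking NR2E3 construct; higher means lower luciferase signal from less NR2E3 corepressor binding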
Jurkat NFkB inh – inhibitors of the PMA/ionomycin-induced NF-kB reporter in Jurkat cells | PMA/ionomycin-induced NF-kB luciferase reporter, luminescence | actives 0.53% (n = 330,000) | inhibition, % at 4 µM; in the data active = inhibition above about 50%
Gli antag conf – confirmation of Gli-SUFU pathway antagonists. shares compounds with Gli-Sufu block. Sufu-KO-LIGHT cells, Gli luciferase reporter, luminescence. inhibition, % at 5 µM. actives 40% (n = 2,500). AID 602428;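 active = mean inhibition at 5 µM reaching about 45%, limit read from the data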;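 also: plate controls were DMSO-treated cells for no effect and wells lacking cells for full effect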
Gli cytotox – cytotoxic in Gli-SUFU antagonist counter-screen | cytotoxicity, % at 5 µM | AID 651994 | Sufu-KO-LIGHT cells cytotoxicity, ATP luminescence | shares compounds with Gli-Sufu block | actives 32% (n = 2,500);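 active = mean cytotoxicity at 5 µM above about 25%, limit read from the data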;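 also: cells exposed to compound overnight for roughly 16 to 18 hours; plate controls were DMSO wells with cells for no effect and medium without cells for full effect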
Wnt3a counter – counter-screen for Gli-SUFU antagonists: Wnt3a reporter inhibition; shares compounds with Gli-Sufu block; inhibition, % at 6.25 µM; Wnt-LIGHT cells, Wnt3a-driven luciferase reporter, luminescence; AID 651995; actives 20% (n = 2,500);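 active = mean inhibition above about 25%, limit read from the data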
NR2E3 ag conf – confirmation of human NR2E3 agonists. CHO-S mammalian two-hybrid NR2E3-NCOR, luciferase luminescence. shares compounds with NR2E3 ag-2. inhibition, % at 3.98 µM. actives 51% (n = 2,300). AID 624378;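 active = average inhibition above a cutoff equal to the mean inhibition of all tested compounds plus one SD, cut at about 70% in these data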;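 also: 0% = DMSO in NR2E3 cells and 100% = DMSO in cells lacking NR2E3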
GAL4-VP16 luc – GAL4-VP16 reporter inhibition in NR2E3 agonist counterscreen; shares compounds with NR2E3 ag-2; CHO-S GAL4-VP16 luciferase reporter, luminescence; inhibition, % at 3.98 µM; actives 29% (n = 2,300);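 active = mean inhibition above a cutoff equal to the average over all tested compounds plus one standard deviation, cut at about 70% in these data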;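 also: luciferase from a UAS reporter driven by GAL4-VP16 transactivation; 0% = DMSO with VP16-transfected cells and 100% = DMSO with cells lacking VP16; higher means less reporter light so more repression of VP16 activity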
GalR3 antag conf – confirmation of human galanin receptor 3 antagonists | shares compounds with GalR3 antag | HEK293 GalR3 CNG cAMP biosensor, membrane potential fluorescence; galR3 fused to GalR1 carboxy tail; challenged with forskolin and galanin at EC90 | inhibition, % at 3 µM | actives 59% (n = 1,600) | AID 652245;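 active = inhibition above the primary screen's cutoff, the mean inhibition of all screened compounds plus 3 SD, cut at about 13% in these data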;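 also: 0% = forskolin plus galanin and 100% = forskolin alone with DMSO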
HEK-CNG parental – counter-screen for GalR3 antagonists: nonspecific agonists in parental HEK-CNG cells; shares compounds with GalR3 antag; HEK293-CNG parental cells, cAMP membrane potential fluorescence; normalised: DMSO wells 0%, forskolin wells 100%; activation, % at 3 µM; actives 10% (n = 1,600); AID 652268; in the data active = activation above about 1.3%
* hit, by the source's call; . = no result shown.

SMILES	697 NFkB inh	Gli-Sufu block	NR2E3 ag-1	GalR3 antag	NR2E3 ag-2	Jurkat NFkB inh	NR2E3 ag conf	GAL4-VP16 luc	others
CC(=O)N1CCc2cc(S(=O)(=O)N3CCc4ccccc43)ccc21	-36.5	39.2	1.7	-4.9	73.7*	33.2	51.0	46.9
CCOC(=O)c1cnc2cc(-c3ccc(Cl)cc3)nn2c1N	-151.9	-81.8	4.7	-6.5	-30.3	-107.6	.	.
CC(CN1CCN(CCOCCO)CC1)CN1c2ccccc2Sc2ccc(Cl)cc21 (stereo not drawn)	.	.	.	-6.5	48.9	.	26.4	6.5
CC1=C(C(=O)N2CCCC(C(=O)c3cccc(C(F)(F)F)c3)C2)OCCO1 (stereo not drawn)	-3.6	11.9	0.6	0.5	-20.8	18.7	.	.
N#C/C(=C/c1ccc(Sc2nc3ccccc3[nH]2)o1)c1ccccc1F	-7.7	-0.5	-0.1	-4.3	62.2	-0.2	78.1*	62.9
COc1cc(OC)cc(-c2cc3nc(C)c(CCC(=O)O)c(C)n3n2)c1	.	60.8*	-3.0	3.7	51.4	.	57.3	63.1	Gli antag conf=64.3*;Gli cytotox=1.6;Wnt3a counter=90.4*
CC(=NNC(=S)N1CCCCC1)c1ccccn1	.	.	.	4.7	84.5*	.	58.1	32.1
CCC/C(O)=C1\C(=O)CC(c2ccccc2)CC1=NCCc1c(C)[nH]c2ccccc12 (stereo not drawn)	14.5	9.3	2.1	.	-16.4	1.4	.	.
COc1cc(CNC(=O)c2cc(-c3ccc(F)cc3C)n[nH]2)cc(OC)c1	.	.	.	-5.3	-15.8	.	.	.
Cc1cc(C(=O)Cn2cc(C(F)(F)F)ccc2=O)c(C)n1-c1ccccc1	-17.9	-2.1	-4.3	-3.7	-25.9	15.8	.	.
CCNC(=O)NC(=O)COC(=O)CCCSc1nc2ccccc2[nH]1	7.6	26.1	1.3	-0.2	-4.8	9.4	.	.
CCOc1ccc(S(=O)(=O)N2CCN=C2c2ccccc2)c(C)c1C	0.9	-0.7	-2.3	-3.1	-9.4	1.9	.	.
Cc1ccc(Nc2c(-c3ccccn3)nc3cc(C)ccn23)cc1	-4.8	31.0	1.6	1.6	68.1	8.8	98.7*	86.9*
Cc1ccc(C)c(OCC(=O)Nc2ccc(C(=O)O)cc2NC(=O)COc2cc(C)ccc2C)c1	-46.1	-19.7	3.5	0.6	4.2	-9.3	.	.
Cc1ccccc1Cn1c(C)nc2ccccc21	-23.3	68.8*	-1.5	60.2*	61.8	32.0	93.0*	82.2*	Gli antag conf=56.1*;Gli cytotox=36.5*;Wnt3a counter=29.9*;GalR3 antag conf=103.5*;HEK-CNG parental=0.0
C/C(=N\NC(=S)NCCc1ccccc1)c1ccc(O)cc1O	3.0	-5.3	-0.2	-8.4	77.7*	-6.2	-16.8	8.5
CCc1nc2ccc(C(=O)NC3CCC(C)CC3)cc2nc1CC (stereo not drawn)	-20.2	-26.2	-0.7	-7.9	-22.5	-35.6	.	.
CCN(Cc1ccncc1)C(=O)c1cc(COc2ccc(F)cc2F)on1	-29.9	50.8	-2.7	4.7	20.9	0.6	.	.	Gli antag conf=31.7;Gli cytotox=-8.0;Wnt3a counter=-22.5
COc1ccc(N2C(=O)c3[nH]nc(-c4ccccc4)c3C2c2ccc(Br)cc2)cc1 (stereo not drawn)	.	.	.	-7.9	.	.	.	.
COc1ccc(Br)c(C(=O)N(C)CC(=O)Nc2ccc(N3CCOCC3)cc2)c1	6.9	-9.8	2.8	3.1	-10.8	3.8	.	.
CC[C@H](NC(=O)[C@H]1O[C@@H](n2cnc3c(=O)[nH]c(N)nc32)[C@H](O)[C@@H]1O)c1ccccc1	.	.	.	-4.1	.	.	.	.
Cc1ccccc1C(=O)N[C@@H](Cc1cccnc1)C(=O)N1CCC[C@H]1C(=O)NC1CCCC1	.	.	.	-6.8	.	.	.	.
O=C(c1cc2nc(-c3ccc(F)cc3)cc(C(F)(F)F)n2n1)N1CCCCC1c1cccnc1 (stereo not drawn)	-59.5	67.0*	-0.3	0.4	51.8	27.7	87.7*	66.0	Gli antag conf=63.8*;Gli cytotox=31.9*;Wnt3a counter=22.0
O=C(NCc1ccccn1)C1Nc2ccc(C(F)(F)F)cc2C2C=CCC12 (stereo not drawn)	7.9	-7.2	2.0	-3.6	96.5*	13.7	-8.1	20.7
CCOc1cccc(/C=N/NC(=S)Nc2ccccc2[N+](=O)[O-])c1O	-118.2	53.8	3.2	-3.5	82.7*	26.8	53.0	25.5
SMILES	697 NFkB inh	Gli-Sufu block	NR2E3 ag-1	GalR3 antag	NR2E3 ag-2	Jurkat NFkB inh	NR2E3 ag conf	GAL4-VP16 luc	others
CN(C)c1ccc(C=Cc2nccc3ccccc23)cc1	.	.	.	-2.1	-91.1	.	.	.
Cc1ccc(Sc2cc(C)nc(-c3ccccn3)n2)cc1	-48.0	-30.1	-2.1	-1.4	85.8*	-22.7	-6.4	-23.9
Cc1cc(N2CCN(c3ccccc3)CC2)nc(-n2nc(C)cc2C)n1	-5.2	2.1	-1.5	-4.4	81.5*	15.2	-12.7	12.2
CCc1cc2cc(C(=O)N3CCN(c4ccccc4)CC3)sc2s1	2.7	7.5	2.3	-3.6	8.4	-12.1	.	.
CCC1CCCCN1S(=O)(=O)c1ccc(NC(=O)c2ccncc2)cc1 (stereo not drawn)	-31.9	58.4*	1.3	-1.0	95.8*	24.9	66.6	62.8	Gli antag conf=36.9;Gli cytotox=40.6*;Wnt3a counter=-11.2
O=C(NCc1cccnc1)c1ccc(-c2ccc(Cl)cc2)o1	-20.9	-3.7	3.5	-6.5	5.6	-4.1	.	.
C/C(=N\NC(=O)C(=O)Nc1ccc(C)cc1)c1ccncc1	-2.5	4.4	2.1	3.2	16.3	-4.3	.	.
C(=Cc1cnc2ccccc2n1)c1ccc2c(c1)OCO2	.	.	.	-2.8	52.4	.	36.9	-2.5
Brc1ccc2ncnc(NCc3ccccc3)c2c1	-20.3	43.2	2.3	-6.4	65.3	35.5	90.5*	85.0*

Screens as filed in PubChem BioAssay.
